# Paper PMC11170706 (ACS Omega, 2024)
# Columns and labels:
# [1] = tested on: human normal cell line HaCaT; test: MTT cell proliferation assay, HaCaT cells; type: cell-based; settings: 72 h, read-out: IC50 value (μM) HaCaT
# Summary of the method: (§1)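 Human lines kept in DMEM with 10% FBS and 1% Pen-Strep at 37 °C, 5% CO2. 2 × 10^3 cells/well were seeded, grown 24 h, then exposed to test compound for 72 h (SAS and T.Tn: 0, 5, 10, 25, 50, 100 μM; HaCaT: 0, 10, 25, 50, 75, 100 μM). MTT (5 mg/mL stock) was added for 2 h, formazan dissolved in DMSO, and A570 read. Percentage proliferation was taken relative to untreated control. IC50 was read where the dose–response curve crosses 50%.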
# OSCC cell line SAS = test: MTT cell proliferation assay, SAS cells; type: cell-based, human; settings: for IC50: Homo sapiens, 72 h, read-out: IC50 value (μM) SAS; for Selectivity index (SI) IC50 (HaCaT)/IC50 (SAS): ratio of IC50 in HaCaT to IC50 in SAS
# SAS cells [2] = test: Wound-healing scratch assay; type: cell-based, human; settings: 24 h
# Summary of the method: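 SAS cells were seeded at 6 × 10^5 per well and grown to a monolayer. Cells were serum-starved in DMEM for 6 h to block proliferation, then scratched with a pipette tip and PBS-washed. Test compound was added and wounds were imaged at 0 and 24 h. Percentage wound area remaining is reported as mean ± SD, Student's t test, p < 0.05.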
# SAS cells [3] = test: PI-based flow cytometric analysis of cell death; parameters: species or system human; settings: 48 h, PI staining
# Summary of the method: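 After 24 h attachment, 2 × 10^5 SAS cells per well received test compound for 48 h. Floating cells from the medium were pooled with trypsinized cells and washed three times in PBS. The unfixed cells were resuspended in PBS with PI and analysed by flow cytometry, with percentage of dead cells recorded.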
# SAS cells [4] = test: Colony formation; type: cell-based, human; settings: for inhibition at 10 µM: read-out: inhibition/reduction of colony formation
# Summary of the method: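 SAS cells were seeded at 2 × 10^3 per well and attached for 24 h. Test compound (1–20 μM range) was given for 24 h, then replaced with fresh medium for 10 days of growth. Colonies were washed in PBS, fixed in 70% ethanol for 4 h at −20 °C, stained with 0.01% crystal violet and counted. Plating efficiency = colonies/cells plated × 100. Survival fraction = PE treated/PE control.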
# [5] = tested on: Bcl-2, caspases, COX-2, MMP-9, survivin, VEGF, Akt/mTOR and STAT-3 in SAS cells; test: Western blot analysis of proteins involved in OSCC; type: cell-based, human; settings: 24 h, AA2 2.5, 5, 10 μM, AA3 10, 15, 20 μM
# Summary of the method: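 SAS cells were seeded at 4 × 10^5 per well, attached 24 h, then treated 24 h with test compound (0–20 μM). Lysis buffer: 20 mM HEPES, 250 mM NaCl, 2 mM EDTA, 0.1% Triton X-100, 1 mM DTT, protease inhibitors. Protein was quantified by Bradford and equal amounts run on 12% SDS-PAGE, then transferred to nitrocellulose. Blocking was 5% milk, primary antibody overnight at 4 °C, HRP secondary 2 h, ECL detection. α-Tubulin served as loading control.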
# [6] = tested on: esophageal cancer cell line T.Tn; test: MTT cell proliferation assay, T.Tn cells; type: cell-based; settings: Homo sapiens, 72 h, read-out: IC50 value (μM) T.Tn
# Summary of the method: as §1
# SAS cells [7] = test: Annexin V-based flow cytometric analysis of apoptosis; type: cell-based, human; settings: 48 h
# Summary of the method: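 SAS cells were seeded at 2 × 10^5 per well, grown 24 h, then exposed to test compound for 48 h. Medium-borne and trypsinized cells were collected and washed three times in PBS. They were labelled with annexin V for 20 min, then PI for 10 min, and analysed by flow cytometry. Apoptosis was computed from quadrants Q2+Q4.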
# SAS cells [8] = test: PI-RNase-based cell-cycle analysis; parameters: species or system human; settings: 24 h, AA2 1-10 μM, AA3 5-20 μM, PI-RNase flow cytometry
# Summary of the method: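 SAS cells were seeded at 2 × 10^5 per well, grown 24 h, then treated 24 h with test compound. Cells were trypsinized, PBS-washed and fixed overnight in 75% ethanol at −20 °C. They were stained with PI-RNase for 20 min in the dark and analysed by flow cytometry for the percentage of cells in each cycle phase.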
SMILES,IC50 [1] [µM],IC50 (OSCC cell line SAS) [µM],Selectivity index (SI) IC50 (HaCaT)/IC50 (SAS) (OSCC cell line SAS),wound area (initial gap) remaining (SAS cells [2]; 5 μM),wound area (initial gap) remaining (SAS cells [2]; 10 μM),inhibition at 10 µM (SAS cells [4]; Homo sapiens) [%],effect on Akt/mTOR and STAT-3 signaling pathways [5],effect on Bcl-2 expression [5],effect on caspase-3 and caspase-9 [5],IC50 [6] [µM],apoptosis (percentage of apoptotic cells) (SAS cells [7]; 5 μM) [%],apoptosis (percentage of apoptotic cells) (SAS cells [7]; 10 μM) [%],effect on cell-cycle progression (SAS cells [8]),also measured
"O=c1[nH]cc(F)c(=O)[nH]1 [5-FU, 5-fluorouracil, reference compound]",4,3,1.3,,,,,,,,,,,
"CC(C)=CCc1c(-c2cc(O)c(O)cc2O)oc2c3c(cc(O)c2c1=O)OC(C)(C)C=C3 [AA2, artonin E]",72,6,12,over 60%,over 75%,> 90,inhibition of the Akt/mTOR and STAT-3 signaling pathways,downregulation of Bcl-2,activation of caspase-3 and caspase-9 in a dose-dependent manner,8,18,22,arrest of these cells in the S-phase,"wound area (initial gap) remaining (SAS cells [2]; 1 μM): approximately 25%; wound area (initial gap) remaining (SAS cells [2]; 2.5 μM): 40%; cell death (SAS cells [3]; 10 μM): more than 80%; inhibition at 5 µM (SAS cells [4]; Homo sapiens, read-out: inhibition of colony formation): > 90%; reduction of colony formation (SAS cells [4]; SAS cells, 2.5 μM, 24 h treatment, 10 days culture): over 50%; apoptosis (percentage of apoptotic cells) (SAS cells [7]; 2.5 μM): 8%"
"C=C(C)[C@H]1Cc2c(oc3c4c(cc(O)c3c2=O)OC(C)(C)C=C4)-c2c(O)cc(O)c(O)c21 [AA3, artobiloxanthone]",70,11,6.4,over 45%,over 60%,> 80,inhibition of the Akt/mTOR and STAT-3 signaling pathways,downregulation of Bcl-2,activation of caspase-3 and caspase-9 in a dose-dependent manner,22,8,18,arrest of these cells in the S-phase,wound area (initial gap) remaining (SAS cells [2]; 15 μM): over 65%; wound area (initial gap) remaining (SAS cells [2]; 20 μM): 90%; cell death (SAS cells [3]; 20 μM): approximately 8%; apoptosis (percentage of apoptotic cells) (SAS cells [7]; 15 μM): 26%; apoptosis (percentage of apoptotic cells) (SAS cells [7]; 20 μM): 30%
